In ChEMBL document CHEMBL3813647, “Discovery of an Orally Active and Liver-Targeted Prodrug of 5-Fluoro-2'-Deoxyuridine for the Treatment of Hepatocellular Carcinoma” (J Med Chem, 2016):

Tests used:
[1] = Cytotoxicity against human SMMC7721 cells assessed as reduction in cell viability after 72 hrs by MTT assay; type: functional, cell-based; details: SMMC-7721, 72 h
Outline: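 Cells in RPMI-1640 with 10% FBS, seeded at 4 × 10³ per well and attached for 24 h. Compound (DMSO ≤0.5% final) added for 72 h at 37 °C, 5% CO2. Viability read by MTT. IC50 set against 0.5% DMSO-treated cells taken as 100% viable. Mean of two independent experiments, each run in triplicate.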

[2] = Half life in rat plasma by HPLC analysis; type: ADME, cell-free
Outline: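 Rat plasma, 37 °C. Compound added from a 2.5 mM stock, sampled at 0–24 h, quenched with MeOH. Analyzed by HPLC-UV at 267 nm (C8 column, MeOH:H2O 68:32). Triplicate samples.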

Liver [3] = test: Drug metabolism in phenobarbital/beta-napthoflavone treated Sprague-Dawley rat liver S9 fraction assessed as prodrug activation at 50 uM preincubated for 5 mins followed by NADPH addition measured up to 60 mins by HPLC-MS/MS analysis; type: ADME, subcellular; details: s9, 1 h
Outline: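 S9 prepared from livers of Sprague-Dawley rats dosed i.g. with phenobarbital/β-naphthoflavone for 3 days. Incubation: 100 mM KH2PO4 pH 7.4, 5 mg/mL S9, compound at 50 μM, 5 min preincubation at 37 °C, then 2 mM NADPH. Samples at 0–60 min, MeOH extraction, FdUMP (m/z 325→129) measured by HPLC-MS/MS. Triplicate.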

Liver [4] = test: Drug uptake in Sprague-Dawley rat liver S9 fraction treated with (S)-Isopropyl 2-(((R)-(((2R,3S,5R)-5-(5-fluoro-2,4-dioxo 3,4-dihydropyrimidin-1(2H)-yl)-3-hydroxytetrahydrofuran-2-yl)methoxy)((2-methylbenzyl)oxy)phosphoryl)amino)propanoate at 20 ug/mL preincubated for 5 mins followed by NADPH addition measured at 20 mins by HPLC-MS/MS analysis; type: ADME, subcellular; details: s9, 20 min
Outline: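 Rat liver S9 (10 mg/mL) incubated with compound at 20 μg/mL. Parent, intermediate A and FdUMP followed over time by HPLC-MS/MS. Negative control run without NADPH.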

| half-life [2] | Drug metabolism (Liver [3]) | Drug uptake (Liver [4]) | SMILES | IC50 [1] |
| --- | --- | --- | --- | --- |
| > 24 h | 12.5 nmol/min/mg | – | O=c1[nH]c(=O)n([C@H]2C[C@H](O)[C@@H](COP(=O)(NCc3ccccc3)OCc3cccc(F)c3)O2)cc1F (some centres undefined) | 241 µM |
| 3.4 h | 238.9 nmol/min/mg | – | COc1ccccc1COP(=O)(NCc1ccccc1)OC[C@H]1O[C@@H](n2cc(F)c(=O)[nH]c2=O)C[C@@H]1O (some centres undefined) | 6.8 µM |
| > 24 h | 34.7 nmol/min/mg | – | O=c1[nH]c(=O)n([C@H]2C[C@H](O)[C@@H](COP(=O)(NCc3ccccc3)OCc3ccccc3F)O2)cc1F (some centres undefined) | 155 µM |
| > 24 h | 49.4 nmol/min/mg | – | Cc1cccc(COP(=O)(NCc2ccccc2)OC[C@H]2O[C@@H](n3cc(F)c(=O)[nH]c3=O)C[C@@H]2O)c1 (some centres undefined) | 139 µM |
| > 24 h | 22.6 nmol/min/mg | – | O=c1[nH]c(=O)n([C@H]2C[C@H](O)[C@@H](COP(=O)(NCc3ccccc3)OCc3cccc(Cl)c3)O2)cc1F (some centres undefined) | 206 µM |
| > 24 h | 29.2 nmol/min/mg | – | O=c1[nH]c(=O)n([C@H]2C[C@H](O)[C@@H](COP(=O)(NCc3ccccc3)OCc3ccccc3Cl)O2)cc1F (some centres undefined) | 132 µM |

Continued, compound first:

| SMILES | half-life [2] | Drug metabolism (Liver [3]) | Drug uptake (Liver [4]) | IC50 [1] |
| --- | --- | --- | --- | --- |
| O=c1[nH]c(=O)n([C@H]2C[C@H](O)[C@@H](COP(=O)(NCc3ccccc3)OCc3cccc(Br)c3)O2)cc1F (some centres undefined) | > 24 h | 32.8 nmol/min/mg | – | 225 µM |
| Cc1ccc(COP(=O)(NCc2ccccc2)OC[C@H]2O[C@@H](n3cc(F)c(=O)[nH]c3=O)C[C@@H]2O)cc1 (some centres undefined) | > 24 h | 53.5 nmol/min/mg | – | 31.7 µM |
| O=c1[nH]c(=O)n([C@H]2C[C@H](O)[C@@H](COP(=O)(NCc3ccccc3)OCc3ccc(Br)cc3)O2)cc1F (some centres undefined) | > 24 h | 39.1 nmol/min/mg | – | 107 µM |
| O=c1[nH]c(=O)n([C@H]2C[C@H](O)[C@@H](COP(=O)(NCc3ccccc3)OCc3ccc(Cl)cc3)O2)cc1F (some centres undefined) | > 24 h | 25.6 nmol/min/mg | – | 133 µM |
| Cc1ccccc1CO[P@](=O)(N[C@@H](C)C(=O)O)OC[C@H]1O[C@@H](n2cc(F)c(=O)[nH]c2=O)C[C@@H]1O | – | – | metabolite_detected | – |
| COc1cccc(COP(=O)(NCc2ccccc2)OC[C@H]2O[C@@H](n3cc(F)c(=O)[nH]c3=O)C[C@@H]2O)c1 (some centres undefined) | > 24 h | 118.7 nmol/min/mg | – | 386 µM |
